{"data": "Results from different studies", "GLP1R": "Glucagon-like peptide 1 receptor (GLP1R, Homo sapiens, UniProt P43220)", "DRD3": "D(3) dopamine receptor (DRD3, Homo sapiens, UniProt P35462)", "note": "Lines come from different studies, so protocols differ."}
{"Compound": "CC[C@H](C)[C@H](NC(=O)[C@H](CC(=O)O)NC(=O)[C@H](CC(N)=O)NC(=O)[C@@H](NC(=O)[C@H](Cc1ccccc1)NC(=O)[C@H](CO)NC(=O)CNC(=O)[C@H](CC(=O)O)NC(=O)[C@H](C)NC(=O)[C@@H](N)Cc1c[nH]cn1)[C@@H](C)O)C(=O)N[C@@H](CC(N)=O)C(=O)N[C@@H](CCCCN)C(=O)N[C@H](C(=O)N[C@@H](CC(C)C)C(=O)N[C@@H](CC(=O)O)C(=O)N[C@H](C(=O)N[C@H](C(=O)N[C@@H](C)C(=O)N[C@@H](C)C(=O)N[C@@H](CCC(N)=O)C(=O)N[C@@H](CCC(=O)O)C(=O)N[C@@H](Cc1ccccc1)C(=O)N[C@@H](CC(C)C)C(=O)N[C@@H](CC(=O)O)C(=O)N[C@@H](Cc1c[nH]c2ccccc12)C(=O)N[C@H](C(=O)N[C@H](C(=O)N[C@@H](CC(N)=O)C(=O)N[C@H](C(=O)N[C@@H](CCC(N)=O)C(=O)N[C@H](C(=O)N[C@H](C(=O)N[C@@H](CCC(=O)O)C(=O)O)[C@@H](C)O)C(C)C)[C@@H](C)O)[C@@H](C)CC)C(C)C)[C@@H](C)CC)[C@@H](C)CC)C(C)C", "target": "GLP1R", "test": "reporter gene, agonist, luciferase", "measurement": "EC50", "value": "29.9 nM"}
{"Compound": "Cc1cc(O)cc(C)c1C[C@H](N)C(=O)N[C@H](C)C(=O)NCC(=O)N[C@@H](Cc1ccc(Cl)cc1)C(=O)N(C)CCC[C@@]1(c2ccc(F)cc2)OCc2cc(C#N)ccc21", "target": "DRD3", "test": "ligand displacement, radioligand", "measurement": "Ki", "value": "890 nM"}
{"Compound": "CC(C)C[C@H](NC(=O)[C@H](Cc1c[nH]c2ccccc12)NC(=O)[C@H](C)NC(=O)[C@@H](NC(=O)[C@H](Cc1ccccc1)NC(=O)[C@H](CO)NC(=O)[C@H](CCC(N)=O)NC(=O)[C@H](C)NC(=O)[C@H](C)NC(=O)[C@H](CCC(N)=O)NC(=O)[C@H](CC(=O)O)NC(=O)[C@H](CCC(N)=O)NC(=O)[C@H](CC(C)C)NC(=O)[C@H](Cc1ccc(O)cc1)NC(=O)[C@H](CO)NC(=O)[C@H](CO)NC(=O)[C@@H](NC(=O)[C@H](CC(=O)O)NC(=O)[C@H](CO)NC(=O)[C@@H](NC(=O)[C@H](Cc1ccc(O)cc1)NC(=O)[C@@H](NC(=O)CNC(=O)[C@H](CCC(=O)O)NC(=O)[C@H](C)NC(=O)[C@@H](N)Cc1c[nH]cn1)[C@@H](C)O)[C@@H](C)O)C(C)C)C(C)C)C(=O)N[C@@H](CCCCN)C(=O)N[C@@H](CO)C(=O)NCC(=O)N[C@@H](CCC(N)=O)C(=O)N1CCC[C@H]1C(=O)O", "target": "GLP1R", "test": "reporter gene, agonist, luciferase", "measurement": "EC50", "value": "29.5 nM"}
{"Compound": "CC(C)NCC1CCc2cc(CO)c([N+](=O)[O-])cc2N1 (centres unmarked)", "target": "DRD3", "test": "ligand displacement, radioligand", "measurement": "IC50", "value": "7.4 µM"}
{"Compound": "CO/N=C1\\C[C@]2(C[C@@H]3C[C@@H](C/C=C(\\C)C[C@@H](C)/C=C/C=C4\\CO[C@@H]5[C@H](O)C(C)=C[C@@H](C(=O)O3)[C@]45O)O2)O[C@H](/C(C)=C/C(C)C)[C@H]1C", "target": "Nuclear receptor subfamily 1 group I member 3 (Homo sapiens, UniProt Q14994)", "test": "reporter gene, antagonist", "measurement": "IC50", "value": "44.1 µM"}
{"Compound": "CC(C)[C@@H]1NC(=O)[C@H](CO)NC(=O)[C@H](CO)NC(=O)[C@H](CO)N(C)C(=O)[C@H](CC(=O)O)NC(=O)[C@H](CO)NC(=O)[C@H](Cc2ccccc2)NC(=O)CSC[C@@H](C(=O)NCC(N)=O)NC(=O)[C@H](CC(N)=O)NC(=O)[C@H](CCCNC(=N)N)NC(=O)[C@H](C)NC(=O)[C@H](Cc2ccc(-c3ccccc3)cc2)NC(=O)[C@H](CC(N)=O)NC(=O)[C@@H]2CCCN2C1=O", "target": "Protein Mdm4 (MDM4, Homo sapiens, UniProt O15151)", "test": "ligand displacement, TR-FRET", "measurement": "IC50", "value": "> 10 µM"}
{"Compound": "CC(CCc1ccccc1)NC(C)C(O)c1ccc(O)cc1 (centres unmarked)", "target": "DRD3", "test": "ligand displacement, radioligand", "measurement": "IC50", "value": "1.29 µM"}
{"Compound": "O=C(O[C@@H]1Cc2c(O)cc(O)cc2O[C@@H]1c1cc(O)c(O)c(O)c1)c1cc(O)c(O)c(O)c1", "target": "Maltase-glucoamylase (Homo sapiens, UniProt O43451)", "test": "enzyme activity, inhibitor", "measurement": "Ki", "value": "5930 nM"}
{"Compound": "O=C(O)[C@H]1O[C@@H](Oc2cc(O)cc(/C=C/c3ccc(O)cc3)c2)[C@H](O)[C@@H](O)[C@@H]1O", "target": "Cannabinoid receptor 1 (Cnr1, Mus musculus, UniProt P47746)", "test": "ligand displacement, radioligand", "setting": "cell membranes", "measurement": "Ki", "value": "> 100000 nM"}
{"Compound": "CC(C)(O)[C@@H](Nc1nc(Cl)nc2c1ncn2[C@H]1[C@H](O)[C@H](O)[C@]2(CO)C[C@H]12)C1CC1", "target": "DRD3", "test": "ligand displacement, radioligand", "measurement": "Ki", "value": "1350 nM"}
{"Compound": "CCCc1cc2cc(-n3nc(C)c4c3CC(C)(C)CC4=O)cc(N[C@H]3CC[C@H](O)CC3)c2c(=O)[nH]1", "target": "Heat shock protein 75 kDa, mitochondrial (TRAP1, Homo sapiens, UniProt Q12931)", "test": "ligand displacement, FP", "measurement": "IC50", "value": "> 50 µM"}
{"Compound": "CC[C@H](C)[C@H](NC(=O)[C@H](CC(C)C)NC(=O)[C@H](Cc1c[nH]c2ccccc12)NC(=O)[C@H](CC(=O)O)NC(=O)[C@@H](NC(=O)[C@H](Cc1ccccc1)NC(=O)[C@H](CCC(=O)O)NC(=O)[C@H](CCCCN)NC(=O)[C@H](C)NC(=O)[C@H](C)NC(=O)[C@H](CCCCN)NC(=O)[C@H](CCC(=O)O)NC(=O)[C@H](CC(=O)O)NC(=O)[C@H](CC(C)C)NC(=O)[C@H](Cc1c[nH]cn1)NC(=O)[C@H](CCC(N)=O)NC(=O)[C@@H](NC(=O)[C@@H](NC(=O)[C@H](CC(=O)O)NC(=O)[C@H](CO)NC(=O)[C@@H](NC(=O)[C@H](Cc1ccccc1)NC(=O)[C@@H](NC(=O)CNC(=O)[C@H](CCC(=O)O)NC(=O)[C@H](C)NC(=O)[C@@H](N)Cc1c[nH]cn1)[C@@H](C)O)[C@@H](C)O)C(C)C)[C@@H](C)O)[C@@H](C)CC)C(=O)N[C@@H](CC(N)=O)C(=O)NCC(=O)NCC(=O)N1CCC[C@H]1C(=O)O", "target": "GLP1R", "test": "reporter gene, agonist, luciferase", "measurement": "EC50", "value": "0.449 nM"}
{"Compound": "CCCC[C@@H](NC(=O)[C@@H](N)Cc1c(C)cc(O)cc1C)C(=O)NCC(=O)N[C@@H](Cc1ccc(F)cc1)C(=O)N(C)CCC[C@@]1(c2ccc(F)cc2)OCc2cc(C#N)ccc21", "target": "DRD3", "test": "ligand displacement, radioligand", "measurement": "Ki", "value": "2000 nM"}
{"Compound": "Nc1c(S(=O)(=O)O)cc(Nc2ccc(Nc3nc(Cl)nc(Nc4cccc(S(=O)(=O)O)c4)n3)c(S(=O)(=O)O)c2)c2c1C(=O)c1ccccc1C2=O", "target": "Pantothenate kinase 3 (PANK3, Homo sapiens, UniProt Q9H999)", "test": "enzyme activity, inhibitor, ATP luminescence", "measurement": "IC50", "value": "1.3 µM"}
